Measurements from different studies.
Lines come from different studies, so protocols differ.
Target: Receptor-interacting serine/threonine-protein kinase 2 (RIPK2, Homo sapiens, UniProt O43353)

For Cc1cc(NC(=O)c2cccc3cc(-c4cccc5[nH]nc(N)c45)ccc23)ccc1F, the activity vs control was 110% (enzyme activity; inhibitor; 0.1 µM).
The remaining activity of Cc1sc(C(=O)NC2COC2)cc1-n1cc(NC(=O)Nc2c(F)cccc2Cl)cn1 is reported as 89.3% (enzyme activity; inhibitor; 10 µM).
For COc1cc(Cl)c(C(=O)N[C@@H](CN[C@H]2CC[C@@H](N)CC2)Cc2ccc(C#N)cc2)cc1-c1ccc(CN[C@H](C)c2ccc(C)cc2)o1, the remaining activity was 100% (enzyme activity; inhibitor; 1 µM).
C[C@@H]1CN(c2cc(-c3n[nH]c4ccc(OC5(C)CC5)cc34)ncn2)C[C@H](C)O1 has a remaining binding of 100% (cell-free assay; competition with immobilised ligand; 0.1 µM).
Cn1cnc(Br)c1C1=CN(c2ncnc3[nH]cnc23)CCS1 has an inhibition of 34% (enzyme activity; inhibitor; radiometric; 2 µM).
With Oc1cccc(-c2nc(N3CCOCC3)c3oc4ncccc4c3n2)c1 the remaining activity was 72% (enzyme activity; inhibitor; 10 µM).
The activity vs control of FC(F)(F)Oc1cccc(-c2cnc3ccc(-c4ccncc4)nn23)c1 is reported as 32% (enzyme activity; inhibitor; radiometric; 1 µM).
For Cn1c(=O)n(-c2ccc(C(C)(C)C#N)cc2)c2c3cc(-c4cnc5ccccc5c4)ccc3ncc21, the remaining activity was 28% (enzyme activity; inhibitor; 10 µM).
CCCOc1ccc(OC)c(F)c1C(=O)c1ccc(C(=O)N[C@@H]2CNC[C@H]2NC(=O)c2ccc3[nH]ncc3c2)cc1 has a remaining activity of 91% (enzyme activity; inhibitor; 10 µM).
For CCCOc1ccc([C@H]2[C@H](C(=O)O)[C@@H](c3ccc4c(c3)OCO4)CN2CC(=O)Nc2c(CC)cccc2CC)cc1, the remaining binding was 100% (cell-free assay; competition with immobilised ligand; 1 µM).
F[C@@H]1CCN(c2nccc(-c3cnn4ncccc34)n2)C1 gave a remaining binding of 100% (binding; 1 µM).
The remaining binding of Cc1nccc(COC(=O)N2C[C@@H]3[C@@H](CNC(=O)c4ccc5[nH]nnc5c4)[C@@H]3C2)n1 is reported as 100% (cell-free assay; competition with immobilised ligand; 1 µM).
For Oc1ccc(-c2nc(-c3ccncc3)c(-c3ccc(F)cc3)[nH]2)cc1, the remaining signal was 46.8% (cell-free assay; 0.5 µM).
The remaining activity of Cc1ccc(C(=O)Nc2ccc(CN3CCN(C)CC3)c(C(F)(F)F)c2)cc1C#Cc1cnc2cccnn12 is reported as 43% (enzyme activity; inhibitor; 23.5 nM).
For O=C1NC(=O)c2cc(Nc3ccc(F)cc3)c(Nc3ccc(F)cc3)cc21, the remaining signal was 95% (cell-free assay; 0.5 µM).
O=C(Nc1cnn(-c2csc(C(=O)NC3COC3)c2)c1)Nc1ccccc1Cl has a remaining activity of 120% (enzyme activity; inhibitor; 5 µM).
With O=C1Nc2ccc(Cl)cc2C1=Cc1cc(Cl)c(O)c(Cl)c1 the remaining signal was 50.2% (cell-free assay; 0.5 µM).
CNCc1ccc(-c2cc(-c3nc(-c4ccc(S(=O)(=O)C(C)C)cc4)cnc3N)on2)cc1 gave an inhibition of 26% (enzyme activity; inhibitor; 2 µM).
The remaining binding of C[C@H](c1ccc(F)cc1)N(Cc1cccc(C(=O)O)c1)C(=O)c1cnc2ccccc2c1 is reported as 82% (cell-free assay; competition with immobilised ligand; 1 µM).
The remaining activity of CCN(CC)c1ccc(C2=NNC(=O)CC2C)cc1[N+](=O)[O-] (centres unmarked) is reported as 91% (enzyme activity; inhibitor; 10 µM).
CCN(CC)CCNC(=O)c1c(C)[nH]c(/C=C2\C(=O)Nc3ccc(F)cc32)c1C gave an inhibition of 24% (enzyme activity; inhibitor; 10 µM).
With CCS(=O)(=O)c1cc2cc(C[C@@](O)(CC(C)(C)c3ccc(F)cc3C(N)=O)C(F)(F)F)[nH]c2cn1 the remaining binding was 100% (cell-free assay; competition with immobilised ligand; 1 µM).
For CC(C)(C)c1nc(-c2cccc(NS(=O)(=O)c3c(F)cccc3F)c2F)c(-c2ccnc(N)n2)s1, the remaining activity was 5% (enzyme activity; inhibitor; radiometric; 1 µM).
NS(=O)(=O)c1cc(NC(=O)C2(c3ccccc3Cl)CC2)ccc1Oc1cccc(Cl)c1 gave a remaining binding of 93% (cell-free assay; competition with immobilised ligand; 1 µM).
With C[C@@H]1CCN(C(=O)CC#N)C[C@@H]1N(C)c1ncnc2[nH]ccc12 the remaining signal was 113% (cell-free assay; inhibitor; 0.5 µM).
For CC(=O)N1CCC(c2ccc(C(=O)NC(=N)N)cc2C(F)(F)F)CC1, the remaining binding was 100% (cell-free assay; competition with immobilised ligand; 1 µM).
For COc1cc(/C=C/C(=O)CC(=O)/C=C/c2ccc(O)c(OC)c2)ccc1O, the activity vs control was 16% (enzyme activity; inhibitor; 1 µM).
The remaining binding of CC(=O)c1c(NS(C)(=O)=O)c2cc(-c3ccc(Cl)cc3)c(-c3ccc(Cl)cc3Cl)nc2n(C)c1=O is reported as 96% (cell-free assay; competition with immobilised ligand; 1 µM).
For COc1cc(Nc2cnc(C#N)c(O[C@H](C)CN(C)C)n2)ncc1-c1cnn(C)c1, the remaining activity was 97% (enzyme activity; inhibitor; radiometric; 1 µM).
